# Experimental data collected from several papers.
# Protocols differ between the studies behind these lines.
# MAL12: Alpha-glucosidase MAL12 (MAL12, Saccharomyces cerevisiae S288c, UniProt P53341)
# FABP1: Fatty acid-binding protein, liver (FABP1, Homo sapiens, UniProt P07148)
# SQLE: Squalene monooxygenase (SQLE, Homo sapiens, UniProt Q14534)
Compound,target,assay,setting,IC50 [µM]
C[C@@H]1CN(C(=O)Nc2ccc(Cl)c(Cl)c2)CCN1c1ccnc(Nc2ccc(Cl)cc2)n1,MAL12,"enzyme activity, inhibitor, absorbance",pH 6.9,4.53
CCOc1ccc2c(c1)O/C(=C\c1cc(C)c(OC(C)(C)C(=O)O)c(C)c1)C2=O,FABP1,"cell-free assay, inhibitor, fluorescence",pH 7.4,8.6
O=c1cc(-c2ccc(O)cc2)oc2cc(O[C@@H]3O[C@H](CO)[C@@H](O)[C@H](O)[C@H]3O)cc(O)c12,SQLE,"enzyme activity, inhibitor, radiometric",,1.74
Nc1ccn(C[C@@H](CO)OCP(=O)(O)O)c(=O)n1,"Solute carrier family 22 member 6 (SLC22A6, Homo sapiens, UniProt Q4U2R8, F438Y)","transporter uptake, inhibitor, fluorescence",,1400
CCCOc1ccc2c(c1)O/C(=C\c1cc(C)c(OC(C)(C)C(=O)O)c(C)c1)C2=O,FABP1,"cell-free assay, inhibitor, fluorescence",pH 7.4,4.8
COc1ccc(-c2nn(-c3ccccc3)cc2C2C(C(C)=O)=C(C)n3c(=O)c4ccccc4c(=O)n32)cc1 (stereo not drawn),MAL12,"enzyme activity, inhibitor, absorbance",,13.7
N#Cc1ccc2c(c1)N(CCCN1CCC(O)CC1)c1ccccc1S2,SQLE,"enzyme activity, inhibitor, absorbance","pH 7.4, with preincubation",1.55
Cc1cc2c(cc1C)N[C@H](c1ccccc1)[C@@H](O)C(=O)N2,"Cyclin-dependent kinase 5 (CDK5, Homo sapiens, UniProt Q00535)","enzyme activity, inhibitor, ELISA",,0.663
Cc1cc(/C=C2\Oc3cc(OCC(C)C)ccc3C2=O)cc(C)c1OC(C)(C)C(=O)O,FABP1,"cell-free assay, inhibitor, fluorescence",pH 7.4,4.8
CC(=O)C1=C(C)n2c(=O)c3ccccc3c(=O)n2C1c1cn(-c2ccccc2)nc1-c1ccc(O)cc1 (stereo not drawn),MAL12,"enzyme activity, inhibitor, absorbance",,494
CC[N+](CC)(CC)Cc1ccccc1.CC[N+](CC)(CC)Cc1ccccc1.[Br][Co-2]([Br])([Br])[Br],"Tyrosine-protein phosphatase non-receptor type 1 (PTPN1, Homo sapiens, UniProt P18031)","enzyme activity, inhibitor",,10.9
COc1ccc2c(c1)O/C(=C\c1cc(C)c(OC(C)(C)C(=O)O)c(C)c1)C2=O,FABP1,"cell-free assay, inhibitor, fluorescence",pH 7.4,9
O=c1cc(-c2ccccc2)oc2cc(O)cc(O)c12,SQLE,"enzyme activity, inhibitor, radiometric",,4.47
C[C@H]1CN(C(=O)Nc2ccc(C(F)(F)F)cc2)CCN1c1ccnc(Nc2ccc(Cl)cc2)n1,MAL12,"enzyme activity, inhibitor, absorbance",pH 6.9,1.1
COc1cc(C2Oc3cc([C@H]4Oc5cc(O)cc(O)c5C(=O)[C@@H]4O)ccc3OC2CO)ccc1O (stereo partly drawn),SQLE,"enzyme activity, inhibitor, radiometric",,1.88
C[C@H]1CN(C(=O)Nc2ccc(C(F)(F)F)cc2)CCN1c1ccnc(Nc2ccc(O)cc2)n1,MAL12,"enzyme activity, inhibitor, absorbance",pH 6.9,3.71
O=C1COc2ccc(NS(=O)(=O)c3cccc(Cl)c3)cc2CN1C1CCCc2ccccc21 (stereo not drawn),"Replicase polyprotein 1ab, papain-like protease (rep, Severe acute respiratory syndrome coronavirus 2, UniProt P0DTD1)","enzyme activity, inhibitor, fluorescence",,6
NS(=O)(=O)c1ccc(-n2nc(C(=O)NN=Cc3ccccc3O)cc2-c2ccccc2)cc1,"Focal adhesion kinase 1 (PTK2, Homo sapiens, UniProt Q05397)","enzyme activity, inhibitor, ELISA",,15.9
C[C@H]1CN(C(=O)Nc2ccc(C(F)(F)F)cc2)CCN1c1ccnc(Nc2cccc(Cl)c2)n1,MAL12,"enzyme activity, inhibitor, absorbance",pH 6.9,3.45
CCCOc1ccc2c(c1)O/C(=C\c1ccc(OC(C)(C)C(=O)O)c(C)c1)C2=O,FABP1,"cell-free assay, inhibitor, fluorescence",pH 7.4,5.8
Cc1ccc(NC(=O)N2CCN(c3ccnc(Nc4ccc(Cl)cc4)n3)[C@@H](C)C2)cc1,MAL12,"enzyme activity, inhibitor, absorbance",pH 6.9,2.42
CC(CN1CCN(CCOCCO)CC1)CN1c2ccccc2Sc2ccccc21 (stereo not drawn),SQLE,"enzyme activity, inhibitor, absorbance","pH 7.4, with preincubation",10
CCCOc1ccc2c(c1)O/C(=C\c1ccc(OC(C)(C)C(=O)O)c(Cl)c1)C2=O,FABP1,"cell-free assay, inhibitor, fluorescence",pH 7.4,7.7
COc1ccc(Cl)cc1C(=O)NCCc1ccc(S(=O)(=O)NC(=O)NC2CCCCC2)cc1,"Solute carrier family 22 member 6 (SLC22A6, Homo sapiens, UniProt Q4U2R8, F442A)","transporter uptake, inhibitor, fluorescence",,17.7
CC1(C)CC(=O)C2=C(C1)n1c(=O)c3ccccc3c(=O)n1C2c1cn(-c2ccccc2)nc1-c1ccc(O)cc1 (stereo not drawn),MAL12,"enzyme activity, inhibitor, absorbance",,108
CN1CCC(CNc2ccc3ncc(-c4cccc(OC(F)(F)F)c4)n3n2)CC1,"Alpha-1A adrenergic receptor (ADRA1A, Homo sapiens, UniProt P35348)","calcium signal, antagonist",,4.81
C[C@H]1CN(C(=O)Nc2ccc(C(F)(F)F)cc2)CCN1c1ccnc(Nc2ccccc2Cl)n1,MAL12,"enzyme activity, inhibitor, absorbance",pH 6.9,4.21
CCCOc1ccc2c(c1)O/C(=C\c1ccc(OCC(=O)O)cc1)C2=O,FABP1,"cell-free assay, inhibitor, fluorescence",pH 7.4,14.6
COc1ccc(NC(=O)N2CCN(c3ccnc(Nc4ccc(Cl)cc4)n3)[C@@H](C)C2)cc1,MAL12,"enzyme activity, inhibitor, absorbance",pH 6.9,7.43
CNC(=O)[C@H](Cc1c[nH]c2ccccc12)NC(=O)[C@@H](CC(=O)NO)CC(C)C,"Disintegrin and metalloproteinase domain-containing protein 10 (ADAM10, Homo sapiens, UniProt O14672)","enzyme activity, inhibitor",,0.776
